The source made the active and inactive calls. No cut-off for these calls is given here.
Tests used:
HCC827 [1] = assay: Induction of apoptosis in human HCC827 cells assessed as late apoptotic cells at 500 nM after 48 hrs by Annexin V-FITC/PI staining based flow cytometry (reference value: 1.15%); format: functional
A-431 [2] = assay: Induction of apoptosis in human A431 cells assessed as necrotic cells at 1000 nM after 48 hrs by Annexin V-FITC/PI staining based flow cytometry (reference value: 4.16%); format: functional
A-431 [3] = assay: Induction of apoptosis in human A431 cells assessed as late apoptotic cells at 1000 nM after 48 hrs by Annexin V-FITC/PI staining based flow cytometry (reference value: 2.11%); format: functional
NCI-H1975 [4] = assay: Cell cycle arrest in human NCI-H1975 cells assessed as accumulation at G2/M phase at 100 to 500 nM after 24 hrs by propidium iodide staining based flow cytometry; format: functional
Outline: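 NCI-H1975 cells (2×10^5) seeded in 6-well plates overnight, then treated 24 h at 50, 100, 250 or 500 nM; 1‰ DMSO medium as control. Cells harvested, washed in cold PBS, fixed in 70% cold ethanol at −20 °C overnight, stained with PI/RNase buffer and analysed by flow cytometry. n=3.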

NCI-H1975 [5] = assay: Induction of apoptosis in human NCI-H1975 cells assessed as early apoptotic cells at 500 nM after 48 hrs by Annexin V-FITC/PI staining based flow cytometry (reference value: 2.07%); format: functional
NCI-H1975 [6] = assay: Induction of apoptosis in human NCI-H1975 cells assessed as late apoptotic cells after 48 hrs by Annexin V-FITC/PI staining based flow cytometry; format: functional, cell-based
A-431 [7] = assay: Induction of apoptosis in human A431 cells assessed as late apoptotic cells at 500 nM after 48 hrs by Annexin V-FITC/PI staining based flow cytometry (reference value: 2.11%); format: functional
NCI-H1975 [8] = assay: Induction of apoptosis in human NCI-H1975 cells assessed as viable cells at 1000 nM after 48 hrs by Annexin V-FITC/PI staining based flow cytometry (reference value: 93.7%); format: functional; conditions: NCI-H1975, 48 h, read-out: Activity
[9] = biological target: T1, Epidermal growth factor receptor (Homo sapiens, UniProt P00533); assay: Inhibition of EGFR in human H1975 cells assessed as decrease in EGF-induced AKT phosphorylation by Western blot method; format: cell-based
T1 sequence (P00533 whole entry): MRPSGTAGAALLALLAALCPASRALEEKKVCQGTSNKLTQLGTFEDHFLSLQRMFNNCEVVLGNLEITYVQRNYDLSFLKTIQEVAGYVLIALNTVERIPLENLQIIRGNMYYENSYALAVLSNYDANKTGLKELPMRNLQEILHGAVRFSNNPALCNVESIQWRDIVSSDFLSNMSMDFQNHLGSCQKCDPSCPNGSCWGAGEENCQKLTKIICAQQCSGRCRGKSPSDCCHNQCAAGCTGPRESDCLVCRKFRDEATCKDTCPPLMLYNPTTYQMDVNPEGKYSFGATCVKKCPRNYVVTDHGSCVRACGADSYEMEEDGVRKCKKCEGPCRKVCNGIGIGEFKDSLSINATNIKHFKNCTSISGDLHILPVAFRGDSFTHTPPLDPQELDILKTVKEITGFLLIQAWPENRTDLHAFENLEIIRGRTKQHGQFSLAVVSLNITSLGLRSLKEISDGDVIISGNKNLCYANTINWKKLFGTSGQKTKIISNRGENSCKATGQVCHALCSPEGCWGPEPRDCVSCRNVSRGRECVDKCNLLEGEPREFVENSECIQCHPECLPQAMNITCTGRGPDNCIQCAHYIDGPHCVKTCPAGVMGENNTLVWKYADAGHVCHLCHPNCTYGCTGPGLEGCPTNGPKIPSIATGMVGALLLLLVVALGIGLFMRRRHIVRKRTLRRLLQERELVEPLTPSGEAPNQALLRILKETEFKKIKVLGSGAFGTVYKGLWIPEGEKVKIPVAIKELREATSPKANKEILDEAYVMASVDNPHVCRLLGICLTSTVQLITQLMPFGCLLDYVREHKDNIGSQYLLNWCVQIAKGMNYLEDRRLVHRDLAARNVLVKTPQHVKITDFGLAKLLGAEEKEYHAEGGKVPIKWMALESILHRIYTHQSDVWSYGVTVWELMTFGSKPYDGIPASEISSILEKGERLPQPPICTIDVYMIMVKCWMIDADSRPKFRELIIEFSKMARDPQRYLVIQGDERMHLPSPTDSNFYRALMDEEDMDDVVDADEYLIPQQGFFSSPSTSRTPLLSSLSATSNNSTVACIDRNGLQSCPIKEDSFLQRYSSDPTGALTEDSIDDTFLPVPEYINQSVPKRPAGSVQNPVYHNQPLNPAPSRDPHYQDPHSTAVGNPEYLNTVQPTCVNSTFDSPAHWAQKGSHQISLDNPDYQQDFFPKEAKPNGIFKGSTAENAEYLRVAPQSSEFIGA
Outline: (§1)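 Cell lysates prepared in protein lysis buffer and cleared at 12,000 g for 10 min at 4 °C. 50 μg protein per lane was run on a gel, transferred to PVDF and immunoblotted, with GAPDH as the loading control.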

NCI-H1975 [10] = assay: Induction of apoptosis in human NCI-H1975 cells assessed as early apoptotic cells at 250 nM after 48 hrs by Annexin V-FITC/PI staining based flow cytometry (reference value: 2.07%); format: functional
NCI-H3255 [11] = assay: Induction of apoptosis in human H3255 cells assessed as early apoptotic cells at 500 nM after 48 hrs by Annexin V-FITC/PI staining based flow cytometry (reference value: 3.22%); format: functional
PC-9 = assay: Antitumor activity against human PC9 cells xenografted in BALB/C nude mouse assessed as decrease in tumor volume at 15 to 30 mg/kg, ip qd administered for 19 days measured for 23 days; format: functional, organism-based
Outline: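 Six-week-old BALB/C-nu mice given 2×10^6 PC-9 cells subcutaneously in the right flank. At tumour size ~0.2-0.4 cm³, randomised, 5 mice/group. Dosed ip daily for 19 days at 15 or 30 mg/kg, vehicle DMSO:Span-80:ddH₂O = 2:1:50; vehicle-treated control group. Tumour volume = (W²×L)/2. Tumours weighed.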

[12] = biological target: T1, Epidermal growth factor receptor; assay: Inhibition of EGFR in human H3255 cells assessed as decrease in EGF-induced ERK1/2 phosphorylation by Western blot method; format: cell-based; outline: as §1
A-431 [13] = assay: Induction of apoptosis in human A431 cells assessed as necrotic cells at 500 nM after 48 hrs by Annexin V-FITC/PI staining based flow cytometry (reference value: 4.16%); format: functional
NCI-H3255 [14] = assay: Induction of apoptosis in human H3255 cells assessed as late apoptotic cells at 1000 nM after 48 hrs by Annexin V-FITC/PI staining based flow cytometry (reference value: 1.77%); format: functional
[15] = biological target: T1, Epidermal growth factor receptor; assay: Inhibition of EGFR in human A431 cells assessed as decrease in EGF-induced ERK1/2 phosphorylation by Western blot method; format: cell-based; outline: as §1
NCI-H1975 [16] = assay: Induction of apoptosis in human NCI-H1975 cells assessed as viable cells at 250 nM after 48 hrs by Annexin V-FITC/PI staining based flow cytometry (reference value: 93.7%); format: functional; conditions: NCI-H1975, 48 h, read-out: Activity
NCI-H3255 [17] = assay: Induction of apoptosis in human H3255 cells assessed as viable cells at 500 nM after 48 hrs by Annexin V-FITC/PI staining based flow cytometry (reference value: 87.9%); format: functional; conditions: NCI-H3255, 48 h, read-out: Activity
NCI-H3255 [18] = assay: Induction of apoptosis in human H3255 cells assessed as late apoptotic cells at 500 nM after 48 hrs by Annexin V-FITC/PI staining based flow cytometry (reference value: 1.77%); format: functional
[19] = biological target: T1, Epidermal growth factor receptor; assay: Inhibition of EGFR in human HCC827 cells assessed as decrease in EGF-induced ERK1/2 phosphorylation by Western blot method; format: cell-based; outline: as §1
[20] = AUC (0 to t) in Sprague-Dawley rat at 30 mg/kg, po by UPLC-MS/MS analysis; format: ADME, organism-based; conditions: in vivo
Outline: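 Four female and four male Sprague-Dawley rats, 200-220 g, fasted 12 h, then given a single oral dose of 30 mg/kg as a 0.5% CMC-Na suspension. Blood sampled at 0.083, 0.25, 0.5, 1, 2, 4, 8 and 24 h, plasma separated by centrifugation at 4000 r/min for 10 min, and analysed by UPLC–MS/MS. Parameters reported as mean ± SD, n=6.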

NCI-H3255 [21] = assay: Induction of apoptosis in human H3255 cells assessed as necrotic cells at 1000 nM after 48 hrs by Annexin V-FITC/PI staining based flow cytometry (reference value: 7.06%); format: functional
[22] = biological target: T1, Epidermal growth factor receptor; assay: Inhibition of EGFR in human H1975 cells assessed as decrease in EGF-induced ERK1/2 phosphorylation by Western blot method; format: cell-based; outline: as §1
NCI-H3255 [23] = assay: Induction of apoptosis in human H3255 cells assessed as late apoptotic cells at 250 nM after 48 hrs by Annexin V-FITC/PI staining based flow cytometry (reference value: 1.77%); format: functional
HCC827 [24] = assay: Induction of apoptosis in human HCC827 cells assessed as late apoptotic cells at 250 nM after 48 hrs by Annexin V-FITC/PI staining based flow cytometry (reference value: 1.15%); format: functional
[25] = biological target: T1, Epidermal growth factor receptor; assay: Inhibition of EGF-induced EGFR autophosphorylation at Y1068 residues in human HCC827 cells by Western blot method; format: cell-based; outline: as §1
A-431 [26] = assay: Induction of apoptosis in human A431 cells assessed as viable cells at 250 nM after 48 hrs by Annexin V-FITC/PI staining based flow cytometry (reference value: 90.3%); format: functional; conditions: A-431, 48 h, read-out: Activity
HCC827 [27] = assay: Induction of apoptosis in human HCC827 cells assessed as necrotic cells at 250 nM after 48 hrs by Annexin V-FITC/PI staining based flow cytometry (reference value: 1.41%); format: functional

`COc1cccc(Nc2cc(Nc3cc(OC)ccc3OC)ncn2)c1` showed an Activity (HCC827 [1]) of 7.72%, an Activity (A-431 [2]) of 3.61% and an Activity (A-431 [3]) of 13%. For the same compound, the Activity (NCI-H1975 [4]) was “Active”, the Activity (NCI-H1975 [5]) was 25% and the Activity (NCI-H1975 [6]) was “Dose-dependent effect”. The Activity (A-431 [7]) was 8.57%, the viability at 1 µM (NCI-H1975 [8]) was 46.4% and the inhibition [9] was “Dose-dependent effect”. The Activity (NCI-H1975 [10]) was 22.6%, the Activity (NCI-H3255 [11]) was 11.5% and the Activity (PC-9) was “Active”. For the same compound, the inhibition [12] was “Dose-dependent effect”, the Activity (A-431 [13]) was 5.66% and the Activity (NCI-H3255 [14]) was 10.6%. For the same compound, the inhibition [15] was “Dose-dependent effect”, the viability at 0.25 µM (NCI-H1975 [16]) was 56.1% and the viability at 0.5 µM (NCI-H3255 [17]) was 78.2%. For the same compound, the Activity (NCI-H3255 [18]) was 5.35%, the inhibition [19] was “Dose-dependent effect” and the AUC(0-t) [20] was 5700 ng·h/mL. The Activity (NCI-H3255 [21]) was 6.35%, the inhibition [22] was “Dose-dependent effect” and the Activity (NCI-H3255 [23]) was 3.24%. For the same compound, the Activity (HCC827 [24]) was 10.2%, the inhibition [25] was “Dose-dependent effect” and the viability at 0.25 µM (A-431 [26]) was 79.3%. For the same compound, the Activity (HCC827 [27]) was 12.4%.
